Measurements from ChEMBL document CHEMBL1133895, “1,4-Disubstituted imidazoles are potential antibacterial agents functioning as inhibitors of enoyl acyl carrier protein reductase (FabI)” (Bioorg Med Chem Lett, 2001).
Values after ≈ are worked out from the molar mass of the structure shown.

Columns and labels:
[1] = target: T1, Enoyl-[acyl-carrier-protein] reductase [NADH] FabI (Escherichia coli K-12, UniProt P0AEK4); experiment: Evaluated for inhibition of enoyl acyl carrier protein reductase (FabI) in Escherichia coli.
T1 sequence (P0AEK4 whole entry): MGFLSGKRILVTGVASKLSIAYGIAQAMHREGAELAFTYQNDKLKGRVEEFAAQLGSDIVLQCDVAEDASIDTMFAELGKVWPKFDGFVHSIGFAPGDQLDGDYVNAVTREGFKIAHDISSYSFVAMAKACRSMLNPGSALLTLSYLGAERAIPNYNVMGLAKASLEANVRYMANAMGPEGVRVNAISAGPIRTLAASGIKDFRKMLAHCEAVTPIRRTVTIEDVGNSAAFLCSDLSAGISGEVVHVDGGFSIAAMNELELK

[2] = target: T2, Enoyl-[acyl-carrier-protein] reductase [NADPH] FabI (Staphylococcus aureus, UniProt Q6GI75); experiment: Evaluated for inhibition of enoyl acyl carrier protein reductase (FabI) in Staphylococcus aureus.
T2 sequence (Q6GI75 whole entry): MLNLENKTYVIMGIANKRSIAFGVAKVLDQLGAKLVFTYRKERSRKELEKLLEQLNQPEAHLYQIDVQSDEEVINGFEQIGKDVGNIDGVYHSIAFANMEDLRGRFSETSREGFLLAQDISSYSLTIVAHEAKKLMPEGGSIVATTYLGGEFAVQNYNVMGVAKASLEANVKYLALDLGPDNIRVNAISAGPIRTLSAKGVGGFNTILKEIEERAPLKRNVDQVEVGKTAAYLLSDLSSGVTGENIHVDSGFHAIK

[3] = system: Moraxella catarrhalis; experiment: Antibacterial activity against Moraxella catarrhalis 1502; type: functional
[4] = system: Staphylococcus aureus; experiment: Antibacterial activity against Staphylococcus aureus Oxford.; type: functional
[5] = target: T1, Enoyl-[acyl-carrier-protein] reductase [NADH] FabI; experiment: Evaluated for inhibition of enoyl acyl carrier protein reductase (FabI) of Escherichia coli in the presence of NADH using crotonoyl CoA as substrate
Procedure, shortened: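 Cloned, overexpressed, purified E. coli FabI (usually 60 nM) in 100 mM NaADA pH 6.5, 4% glycerol, 0.25 mM crotonoyl CoA, 50 µM NADH; inhibitor typically 0.01-10 µM. NADH consumption followed at 340 nm, 20 min, 30 °C; initial velocities from tangent at t = 0 of exponential fit; IC50 from 4-parameter fit, mean ± SD of duplicates.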

[6] = target: T2, Enoyl-[acyl-carrier-protein] reductase [NADPH] FabI; experiment: Evaluated for inhibition of enoyl acyl carrier protein reductase (FabI) of Staphylococcus aureus in the presence of NADH using crotonoyl CoA as substrate

`COc1ccc(-c2c[nH]c(Cc3ccc(C)cc3)n2)cc1` was tested, and the IC50 [1] was over 100 µM and the IC50 [2] was 66.2 µM.
With `Cc1ccc(Cn2cnc(-c3cccc(Cl)c3Cl)c2)cc1` the IC50 [2] was over 10 µM.
Work on `c1ccc(-c2ccc(Cn3cnc(-c4ccsc4)c3)cc2)cc1` yielded an IC50 [1] of 1.18 µM and an IC50 [2] of 7.66 µM.
For `COc1ccc(-c2cn(Cc3ccc(C(F)(F)F)cc3)cn2)cc1`, the IC50 [1] was 28.3 µM and the IC50 [2] was 4.07 µM.
Molecule `Cc1ccc(Cc2nc(-c3ccsc3)no2)cc1` has an IC50 [1] of over 100 µM and an IC50 [2] of 50.7 µM.
`COc1ccc(-c2cn(Cc3ccccc3)cn2)cc1` was tested, and the IC50 [1] was 5.28 µM, the IC50 [2] was 1.13 µM and the MIC [3] was 64 µg/mL (≈ 242 µM). For the same molecule, the MIC [4] was 64 µg/mL (≈ 242 µM).
For `Cc1ccc(Cc2coc(-c3ccsc3)n2)cc1`, the IC50 [1] was over 100 µM and the IC50 [2] was over 100 µM.
With `c1ccc(C[C@@H]2COC(c3ccsc3)=N2)cc1` the IC50 [1] was over 100 µM and the IC50 [2] was over 100 µM.
`Cc1ccccc1Cn1cnc(-c2ccsc2)c1` was tested, and the IC50 [1] was 65.4 µM and the IC50 [2] was 36.5 µM.
`Cn1cnc(-c2ccsc2)c1` gave an IC50 [2] of over 100 µM.
Work on `O=[N+]([O-])c1cccc(Cn2cnc(-c3ccsc3)c2)c1` yielded an IC50 [1] of 26.9 µM and an IC50 [2] of 14.7 µM.
With `O=C(O)c1cccc(Cn2cnc(-c3ccsc3)c2)c1` the IC50 [1] was over 100 µM and the IC50 [2] was over 100 µM.
Work on `Cc1ccc(Cc2noc(-c3ccsc3)n2)cc1` yielded an IC50 [1] of over 100 µM and an IC50 [2] of 51 µM.
For `Nc1ccc(Cn2cnc(-c3ccsc3)c2)cc1`, the IC50 [1] was 5.14 µM, the IC50 [2] was 2.03 µM and the MIC [3] was over 64 µg/mL. The MIC [4] was over 64 µg/mL.
Molecule `c1ccc(C[C@H]2COC(c3ccsc3)=N2)cc1` has an IC50 [1] of over 100 µM and an IC50 [2] of over 100 µM.
Molecule `Cc1ccc(Cn2cnc(-c3ccsc3)c2)cc1` has an IC50 [1] of 6.44 µM, an IC50 [2] of 0.25 µM and an MIC [3] of 32 µg/mL (≈ 126 µM). The MIC [4] was 8 µg/mL (≈ 31.5 µM).
Molecule `FC(F)(F)c1ccc(-c2cn(Cc3ccccc3)cn2)cc1` has an IC50 [2] of over 100 µM.
With `Cc1cccc(Cn2cnc(-c3ccsc3)c2)c1` the IC50 [1] was 12.2 µM, the IC50 [2] was 4.24 µM and the MIC [3] was 32 µg/mL (≈ 126 µM). The MIC [4] was over 64 µg/mL.
`COc1ccc(Cn2cnc(-c3ccsc3)c2)cc1` was tested, and the IC50 [1] was 9.4 µM, the IC50 [2] was 1.9 µM and the MIC [3] was 64 µg/mL (≈ 237 µM). The MIC [4] was 16 µg/mL (≈ 59.2 µM).
Work on `COc1ccc(-c2cn(Cc3ccc(C)cc3)cn2)cc1` yielded an IC50 [1] of 3.92 µM, an IC50 [2] of 0.36 µM and an MIC [3] of 32 µg/mL (≈ 115 µM). It also gave an MIC [4] of 8 µg/mL (≈ 28.7 µM).
`Cc1ccc(Cn2cnc(-c3cccs3)c2)cc1` was tested, and the IC50 [5] was 13.7 µM, the IC50 [6] was 1.24 µM and the MIC [4] was 128 µg/mL (≈ 503 µM).
`Oc1cc(Cl)ccc1Oc1ccc(Cl)cc1Cl` [TRICLOSAN] gave an MIC [3] of 0.06 µg/mL (≈ 0.207 µM) and an MIC [4] of 0.03 µg/mL (≈ 0.104 µM).
